Data from the RNAGym collection of RNA variant scans (doi:10.1101/gad.245936.114).
Fewer inactive variants are shown than the library holds.

B1: tRNA (parent)
chain: CUCUCGGUAGCCAAGUUGGUUUAAGGCGCAAGACUUUAAUUUAUCACUACGAAAUCUUGAGAUCGGGCGUUCGACUCGCCCCCGGGAGAUUUUUUCCUCGAGCAA

Variants of: B1
Test: nonsense suppression (GFP-seq) (ratio to wild type); higher = more function; SUP4oc tRNA, yeast GFP reporter sort-seq
Procedure, shortened: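 Yeast were grown in raffinose/galactose medium with 80 mg/L adenine, each strain bearing a genome-integrated ochre-suppressor tRNA variant from a ~3% random-mutation library, a galactose-driven GFP ochre reporter, and RFP. After sorting into GFP/RFP bins, every bin was sequenced on an Illumina platform at phred ≥30. The GFPSEQ value, a measure of nonsense suppression, is the weighted bin median GFP/RFP relative to the unmutated parent tRNA, using each variant's estimated cell share per bin as the weight. Only variants with ≥100 reads and ≥30 cells were included.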

Row | Variant | nonsense suppression
1 | U17C A54U | 0.788
2 | A9C A23G | 0.0661
3 | A31G A60C | 0.177
4 | G61C U71C | 0.061
5 | A13C C72U C81U | ≤ 0.026
6 | G18C G61A | ≤ 0.026
7 | A13C A60C | 0.29
8 | A9G C72A | 0.0268
9 | U16A A24C | 0.872
10 | U21A U55C U57G | ≤ 0.026
11 | C34U U35G U57C G61A C82U | ≤ 0.026
12 | A23U A31G A33G G67C | ≤ 0.026
13 | G26U U71C | ≤ 0.026
14 | U57A G66A G78C C82A | ≤ 0.026
15 | C12U A33C C80G | ≤ 0.026
16 | A24C A54G | 0.0609
17 | C5G C12G | 0.174
18 | C34G G86U | ≤ 0.026
19 | U17G U21A | 1.16
20 | U4C A14U | 0.0343
21 | A54U G85U | 1.01

Row | Variant | nonsense suppression
22 | A14G C64A G65A | ≤ 0.026
23 | A9U C72G | 0.0446
24 | G25A A30C | ≤ 0.026
25 | A54C G73C | 0.0591
26 | U8A A9G | 0.0277
27 | C5G A13G G78U | ≤ 0.026
28 | G15A U57C G59C G78A | ≤ 0.026
29 | G15A U21C C34G U35G U58A | ≤ 0.026
30 | U2G G32C | ≤ 0.026
31 | G7A A54C G67U | ≤ 0.026
32 | C11G C29G G61U | ≤ 0.026
33 | A23U G25U G69C | ≤ 0.026
34 | A23C U76G G88A | ≤ 0.026
35 | G18C A33G C80G | ≤ 0.026
36 | A24C U63C | 0.205
37 | A74C U76C G86A A89G | ≤ 0.026
38 | G32C A62U G65C C80A G88A | ≤ 0.026
39 | C1G U8C U55G G69C | ≤ 0.026
40 | A60U C68U | 1.1
41 | C3U C77G | 0.0323
42 | C5U G85A | 0.08

Row | Variant | nonsense suppression
43 | C3A C29A A54U | ≤ 0.026
44 | G28U A33C U63A U71G | ≤ 0.026
45 | C5A G78C | ≤ 0.026
46 | A9G G84A | 0.0699
47 | G18U A33U C82U A89C | ≤ 0.026
48 | G7A A24C | 0.123
49 | G6U U16G G59A G78A | ≤ 0.026
50 | G19A A23C G85U | ≤ 0.026
51 | C29U G32U U57A A62G U63C G69C | ≤ 0.026
52 | G59U | 0.116
53 | C34U G69A A89C | ≤ 0.026
54 | U16C | 0.862
55 | A9C U20C C75A | 0.566
56 | G6U U63G U71C G85U A89C | ≤ 0.026
57 | C75G | 1.04
58 | U63G G84C | 0.0283
59 | U17A G26U A89U | ≤ 0.026
60 | U4C A31U | 1.04
61 | G10U C34G U63A C81U | ≤ 0.026
62 | G15C G19C | ≤ 0.026
63 | A54C C80U | 0.194

Row | Variant | nonsense suppression
64 | C3U G10C A23U C83G G85A A89U | ≤ 0.026
65 | G61A C80U | 0.232
66 | A13C C72U | 0.23
67 | C3U U21C G61A | 0.206
68 | U76C C81U | 0.0575
69 | C72G G73A | 0.0319
70 | A24C U58G G86U | ≤ 0.026
71 | C11A A30C U57A | ≤ 0.026
72 | C11U C56G G73C G78A C79G | ≤ 0.026
73 | C5G G66U U71C | ≤ 0.026
74 | U2C U4C | 1.01
75 | G7U A9U A31U | ≤ 0.026
76 | G28A A54C | 0.878
77 | G78A A87G | 0.294
78 | U4C U20C | 1.05
79 | U21G G61A C64A C81A | ≤ 0.026
80 | C3A C72A | ≤ 0.026
81 | G61A G73A | 0.202
82 | U20A G28A | 0.813
83 | U76A C80U | 0.0419
